Results reported in the M2OR odorant receptor database.

What was measured:
Conditions in all cases: stereoisomer not certain
OR10A2 (Homo sapiens) = OR10A2 (Homo sapiens) (UniProt Q9H208)
Method in brief: (§1)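 Transient luciferase assays in mammalian cell lines were common, though methods varied by source. The values come from published papers and their supplementary material, with extra details from the original authors when needed. Responsive refers to a measured signal the original authors judged statistically different from baseline, and non-responsive (inactive) to the remainder.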

OR10A3 (Homo sapiens) = OR10A3 (Homo sapiens) (UniProt P58181)
Chain of OR10A3 (Homo sapiens) (P58181 whole entry): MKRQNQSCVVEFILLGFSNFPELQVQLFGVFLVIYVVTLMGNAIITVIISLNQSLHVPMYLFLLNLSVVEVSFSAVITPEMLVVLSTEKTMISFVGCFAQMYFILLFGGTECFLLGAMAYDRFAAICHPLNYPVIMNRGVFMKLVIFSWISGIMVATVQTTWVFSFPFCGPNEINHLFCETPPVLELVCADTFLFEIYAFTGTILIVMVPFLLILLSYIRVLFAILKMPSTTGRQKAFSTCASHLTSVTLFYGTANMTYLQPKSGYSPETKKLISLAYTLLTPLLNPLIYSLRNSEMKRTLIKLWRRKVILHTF
Method in brief: as §1

OR10A4 (Homo sapiens) = OR10A4 (Homo sapiens) (UniProt Q9H209)
Chain of OR10A4 (Homo sapiens) (Q9H209 whole entry): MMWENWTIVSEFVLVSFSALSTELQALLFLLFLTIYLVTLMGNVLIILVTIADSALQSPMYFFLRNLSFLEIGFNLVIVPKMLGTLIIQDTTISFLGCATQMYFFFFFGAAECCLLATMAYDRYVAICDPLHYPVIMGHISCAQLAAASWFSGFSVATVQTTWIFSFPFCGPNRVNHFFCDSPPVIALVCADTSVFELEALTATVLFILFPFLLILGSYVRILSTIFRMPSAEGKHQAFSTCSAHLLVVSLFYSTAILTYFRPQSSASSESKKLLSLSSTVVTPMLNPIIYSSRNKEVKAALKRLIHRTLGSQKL
Method in brief: as §1

OR10A5 (Homo sapiens) = OR10A5 (Homo sapiens) (UniProt Q9H207)
Chain of OR10A5 (Homo sapiens) (Q9H207 whole entry): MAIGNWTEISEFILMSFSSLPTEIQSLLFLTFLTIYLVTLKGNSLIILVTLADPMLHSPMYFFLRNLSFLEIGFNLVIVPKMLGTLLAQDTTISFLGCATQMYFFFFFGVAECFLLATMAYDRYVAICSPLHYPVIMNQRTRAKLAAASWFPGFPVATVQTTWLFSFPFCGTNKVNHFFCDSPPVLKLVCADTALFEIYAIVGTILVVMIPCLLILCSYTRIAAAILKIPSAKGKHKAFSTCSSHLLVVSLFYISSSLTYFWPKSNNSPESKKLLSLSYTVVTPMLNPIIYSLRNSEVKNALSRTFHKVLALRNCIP
Method in brief: as §1

OR10A6 (Homo sapiens) = OR10A6 (Homo sapiens) (UniProt Q8NH74)
Chain of OR10A6 (Homo sapiens) (Q8NH74 whole entry): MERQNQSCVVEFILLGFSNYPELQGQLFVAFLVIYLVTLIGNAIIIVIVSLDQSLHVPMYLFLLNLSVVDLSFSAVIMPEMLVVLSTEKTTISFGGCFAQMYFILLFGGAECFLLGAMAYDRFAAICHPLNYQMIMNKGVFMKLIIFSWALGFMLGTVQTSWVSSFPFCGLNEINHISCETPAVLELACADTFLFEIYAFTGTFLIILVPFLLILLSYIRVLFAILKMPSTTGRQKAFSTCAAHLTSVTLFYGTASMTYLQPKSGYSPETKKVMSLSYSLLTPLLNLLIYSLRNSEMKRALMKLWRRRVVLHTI
Method in brief: as §1

OR10A7 (Homo sapiens) = OR10A7 (Homo sapiens) (UniProt Q8NGE5)
Chain of OR10A7 (Homo sapiens) (Q8NGE5 whole entry): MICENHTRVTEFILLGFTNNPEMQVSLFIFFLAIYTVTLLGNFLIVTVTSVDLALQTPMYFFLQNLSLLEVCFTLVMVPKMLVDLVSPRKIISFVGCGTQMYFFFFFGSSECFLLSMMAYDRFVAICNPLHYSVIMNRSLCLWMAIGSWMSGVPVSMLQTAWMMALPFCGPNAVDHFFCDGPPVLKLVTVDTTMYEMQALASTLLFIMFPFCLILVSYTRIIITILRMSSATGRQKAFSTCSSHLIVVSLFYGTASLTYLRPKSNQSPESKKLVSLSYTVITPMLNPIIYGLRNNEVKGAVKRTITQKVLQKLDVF
Method in brief: as §1

OR10AD1 (Homo sapiens) = OR10AD1 (Homo sapiens) (UniProt Q8NGE0)
Chain of OR10AD1 (Homo sapiens) (Q8NGE0 whole entry): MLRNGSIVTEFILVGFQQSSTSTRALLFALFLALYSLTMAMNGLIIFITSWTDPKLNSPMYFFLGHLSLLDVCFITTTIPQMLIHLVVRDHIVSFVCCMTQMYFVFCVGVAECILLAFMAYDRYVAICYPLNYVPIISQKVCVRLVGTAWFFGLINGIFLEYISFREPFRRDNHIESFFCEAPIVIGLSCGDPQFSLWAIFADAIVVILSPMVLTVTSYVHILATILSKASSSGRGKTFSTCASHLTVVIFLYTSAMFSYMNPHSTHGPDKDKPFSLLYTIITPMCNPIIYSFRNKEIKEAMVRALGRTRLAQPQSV
Method in brief: as §1

OR10AG1 (Homo sapiens) = OR10AG1 (Homo sapiens) (UniProt Q8NH19)
Chain of OR10AG1 (Homo sapiens) (Q8NH19 whole entry): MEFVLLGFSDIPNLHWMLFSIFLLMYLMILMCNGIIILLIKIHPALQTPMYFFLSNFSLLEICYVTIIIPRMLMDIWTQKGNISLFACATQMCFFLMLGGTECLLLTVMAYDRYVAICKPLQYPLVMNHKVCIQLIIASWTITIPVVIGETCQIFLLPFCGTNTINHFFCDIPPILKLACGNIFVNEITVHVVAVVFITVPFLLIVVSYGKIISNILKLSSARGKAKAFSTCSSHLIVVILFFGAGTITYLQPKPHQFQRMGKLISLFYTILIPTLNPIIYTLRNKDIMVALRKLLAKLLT
Method in brief: as §1

OR10C1 (Homo sapiens) = OR10C1 (Homo sapiens) (UniProt Q96KK4)
Chain of OR10C1 (Homo sapiens) (Q96KK4 whole entry): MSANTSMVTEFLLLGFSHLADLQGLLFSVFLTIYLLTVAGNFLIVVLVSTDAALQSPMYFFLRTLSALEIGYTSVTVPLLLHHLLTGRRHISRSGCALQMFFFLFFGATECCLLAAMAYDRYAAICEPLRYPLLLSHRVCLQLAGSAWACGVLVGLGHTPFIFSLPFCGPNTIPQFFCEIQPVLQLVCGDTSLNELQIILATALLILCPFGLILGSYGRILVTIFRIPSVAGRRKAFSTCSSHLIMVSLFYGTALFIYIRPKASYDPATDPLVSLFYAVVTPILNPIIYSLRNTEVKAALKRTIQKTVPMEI
Method in brief: as §1

OR10AC1 (Homo sapiens) = OR10AC1 (Homo sapiens) (UniProt Q8NH08)
Chain of OR10AC1 (Homo sapiens) (Q8NH08 whole entry): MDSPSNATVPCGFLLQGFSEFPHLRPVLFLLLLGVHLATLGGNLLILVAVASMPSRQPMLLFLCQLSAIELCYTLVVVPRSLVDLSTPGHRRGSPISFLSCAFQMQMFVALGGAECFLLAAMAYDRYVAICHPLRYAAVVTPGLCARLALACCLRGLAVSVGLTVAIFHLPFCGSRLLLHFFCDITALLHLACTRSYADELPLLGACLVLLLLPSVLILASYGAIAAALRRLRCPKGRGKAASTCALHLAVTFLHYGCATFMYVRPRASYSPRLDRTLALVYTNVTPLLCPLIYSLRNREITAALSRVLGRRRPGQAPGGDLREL
Method in brief: as §1

Measured: odorant receptor agonist call;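 further: active if original authors judged signal statistically different from baseline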

Chain of OR10A2 (Homo sapiens) (Q9H208 whole entry): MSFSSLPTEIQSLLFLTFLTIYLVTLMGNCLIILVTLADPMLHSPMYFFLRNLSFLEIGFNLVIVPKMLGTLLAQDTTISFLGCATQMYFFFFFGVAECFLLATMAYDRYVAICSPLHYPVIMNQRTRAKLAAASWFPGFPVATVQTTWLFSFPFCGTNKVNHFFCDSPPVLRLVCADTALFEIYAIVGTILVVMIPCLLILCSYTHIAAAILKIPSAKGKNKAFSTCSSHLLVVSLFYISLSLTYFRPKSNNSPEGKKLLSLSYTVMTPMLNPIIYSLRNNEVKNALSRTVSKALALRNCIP

C=CCOC(=O)Cc1ccccc1
inactive: OR10A2 (Homo sapiens) | OR10A3 (Homo sapiens) | OR10A4 (Homo sapiens) | OR10A5 (Homo sapiens) | OR10A6 (Homo sapiens) | OR10A7 (Homo sapiens) | OR10AD1 (Homo sapiens) | OR10AG1 (Homo sapiens) | OR10C1 (Homo sapiens)

Cc1c([N+](=O)[O-])c(C)c([N+](=O)[O-])c(C(C)(C)C)c1[N+](=O)[O-]
inactive: OR10A2 (Homo sapiens) | OR10A4 (Homo sapiens) | OR10A5 (Homo sapiens) | OR10A6 (Homo sapiens) | OR10A7 (Homo sapiens) | OR10AC1 (Homo sapiens) | OR10AD1 (Homo sapiens) | OR10AG1 (Homo sapiens) | OR10C1 (Homo sapiens)
